28 molecules from ChEMBL document CHEMBL1137382, “Synthesis and structure-activity relationships of carbazole sulfonamides as a novel class of antimitotic agents against solid tumors” (J Med Chem, 2006) can be followed below.

For one data set, the system named is CEM (human). As to the kind of experiment: Antiproliferative activity against human CEM cells after 72 hrs.
Data set [1] deals with MCF7. Briefly: Antiproliferative activity against human MCF7 cells after 72 hrs. The following applies: MCF7, 72 h. The data set is classed as functional, cell-based. The procedure, abridged: (§1)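 Cells grown in RPMI-1640 with 10% heat-inactivated FCS, penicillin and streptomycin, 5% CO2, 37 °C, used in exponential growth. 5 × 10⁴ cells per well exposed to compound at 0–10 µM for 72 h at 37 °C. IC50 (concentration killing 50% of cells versus untreated controls) determined in duplicate by nonlinear regression.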

Another data set relates to PC-3. Briefly: Antiproliferative activity against human PC3 cells after 72 hrs. Conditions: PC-3, 72 h. It counts as functional, cell-based. In outline: as §1
The test system of data set [2] is Bel-7402. As to the kind of experiment: Antiproliferative activity against human Bel7402 cells after 72 hrs. It counts as functional, cell-based. The following applies: Bel-7402, 72 h. In outline:
as §1

The test system of another data set is MOLT-3. As to the kind of experiment: Antiproliferative activity against human Molt3 cells after 72 hrs. It counts as functional, cell-based. The following applies: MOLT-3, 72 h. In outline:
as §1

The next data set has as its system DMS-79. Briefly: Antiproliferative activity against human DMS79 cells after 72 hrs. It counts as functional, cell-based. The following applies: DMS-79, 72 h. In outline:
as §1

A short description of data set [3]: Antiproliferative activity against human DND1 cells after 72 hrs. The data set is classed as functional, cell-based. The following applies: DND1, 72 h. In outline: as §1
Another data set concerns DU-145. As to the kind of experiment: Antiproliferative activity against human DU145 cells after 72 hrs. The data set is classed as functional, cell-based. The following applies: DU-145, 72 h. The procedure, abridged: as §1
The subject of data set [4] is Bel-7402. As to the kind of experiment: Reduction in tumor volume of human Bel7402 cell xenografted in nude mice at 60 mg/kg, ip. The data set is classed as functional. Conditions: Mus musculus, Bel-7402, ip, route intraperitoneal. In outline:
(§2)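 Female nude mice carry sc xenografts (MCF-7, 8 × 10⁶ cells, after sc estrogen 0.25 mg/mouse 24 h before; or Bel-7402). At 90–120 mm³, mice were randomised into groups of five. Dosing ip q2d for 5–6 weeks, 100 mg/kg for MCF-7 and 60 mg/kg for Bel-7402, with a solvent control. Tumor volume from caliper width and length, mean of n = 5.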
(In general: A xenograft is tissue or cells of one species grown in another, often human tumour cells in immunodeficient mice.)

The subject of data set [5] is MCF7. As to the kind of experiment: Induction of apoptosis in human MCF7 cell line assessed as increase in P-p53 expression upto 48 hrs. The data set is classed as functional, cell-based. The procedure, abridged:
(§3)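 MCF-7 cells treated at 0.022–2.2 µM, or at 0.22 µM for 0–48 h. Lysed on ice in Tris/NaCl/NP-40/PMSF/aprotinin buffer and protein measured by Bradford. Blots blocked in 5% milk/TBST and probed with monoclonal antibodies to bcl-2, p53, cdc-2 and cyclin B1, then HRP anti-mouse. Signals detected by ECL on film.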

In data set [6] the test system is MCF7. Briefly: Induction of apoptosis in human MCF7 cell line assessed as increase in cyclin B1 expression upto 48 hrs. It counts as functional, cell-based. The procedure, abridged: as §3
A short description of data set [7]: Toxicity ip dosed mouse. The data set is classed as organism-based. Conditions: in vivo.
Data set [8] relates to MCF7. As to the kind of experiment: Induction of apoptosis in human MCF7 cell line assessed as increase in cdc2 expression upto 48 hrs. It counts as functional, cell-based. In outline: as §3
The subject of data set [9] is MCF7. Briefly: Reduction in tumor volume of human MCF7 cell xenografted in nude mice at 100 mg/kg, ip. The data set is classed as functional. Conditions: Mus musculus, route intraperitoneal. In outline: as §2
The test system of data set [10] is MCF7. Briefly: Cell cycle arrest in MCF7 cells by accumulation at M phase at 0.22 to 1.1 uM after 24 hrs. The data set is classed as functional, cell-based. Conditions: Homo sapiens. In outline: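 MCF-7 cells exposed at 0.22 µM for up to 24 h. Cells trypsin/EDTA-harvested (1.5 × 10⁶), PBS-washed, RNase-treated (0.5 µg/µL final, 37 °C, 30 min), fixed in ice-cold 70% ethanol ≥12 h at 4 °C, and stained with propidium iodide (0.1 µg/µL final, 4 °C, 60 min). ≥10⁴ events analysed by flow cytometry. Mitotic arrest also scored on Giemsa-stained cytospins by chromosome spreading.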

The source made the active and inactive calls. The rule behind the calls is not given here. A value given as a limit tells only on which side of the number the result lay.

For orientation: IC50 means the concentration that inhibits the measured activity by half. A lower IC50 goes with greater potency. In the case of `CCn1c2ccccc2c2cc(NS(=O)(=O)c3ccc(OC)cc3[N+](=O)[O-])ccc21`, the IC50 in the data set on CEM (human) is > 10000 nM.

`CCn1c2ccccc2c2cc(NS(=O)(=O)c3ccc(OC)cc3N)ccc21`: the IC50 with CEM (human) is > 10000 nM.

Take `COc1cc(OC)c(NS(=O)(=O)c2ccc3c(c2)c2ccccc2n3C)c(OC)c1`: it took 70 nM to reach half-maximal inhibition in the data set with CEM (human) (IC50).

In the case of `COc1cc([C@@H]2c3cc4c(cc3[C@H](O)[C@H]3COC(=O)[C@H]23)OCO4)cc(OC)c1OC` [PODOFILOX], the 50% inhibitory concentration (IC50) in the data set on MCF7 [1] came out at 15 nM; in the data set on PC-3, 10 nM; in the data set on CEM (human), 7.2 nM; in the data set on Bel-7402 [2], 9.1 nM; with MOLT-3, 14 nM; with DMS-79, 23 nM. Moreover, the IC50 in [3] was 12 nM; with DU-145, 52 nM.

`COc1cc(NS(=O)(=O)c2ccc3c(c2)c2ccccc2n3C)c(OC)cc1Cl` had a half-inhibitory concentration (IC50) in the data set on CEM (human) of 46 nM.

`CCn1c2ccccc2c2cc(S(=O)(=O)Nc3ccc4c(c3)OCO4)ccc21` registered an IC50 with CEM (human) of 6250 nM.

In the case of `CCn1c2ccccc2c2cc(S(=O)(=O)Nc3cc(C(F)(F)F)cc(C(F)(F)F)c3)ccc21`, the IC50 in the data set with CEM (human) was > 10000 nM.

Turning to `CCn1c2ccccc2c2cc(S(=O)(=O)Nc3ccc(OC)cc3OC)ccc21`, the IC50 in the data set with MCF7 [1] came to 48 nM; with PC-3, 144 nM; in the data set on CEM (human), 57 nM; with Bel-7402 [2] it was 96 nM; in the data set with MOLT-3 it was 48 nM; in data set [3] it was 120 nM. In the data set with DU-145, this molecule returned an IC50 of 144 nM.

As for `CCn1c2ccccc2c2cc(S(=O)(=O)Nc3ccc(OC)c(N)c3)ccc21`, the concentration for half-maximal inhibition (IC50) in the data set on CEM (human) was found to be 2200 nM.

On to `CCn1c2ccccc2c2cc(NS(=O)(=O)c3ccc(OC)c(OC)c3)ccc21`, for which inhibition with CEM (human) was half-maximal at 2650 nM (IC50).

Broadly, the inhibition in vivo is the change of the read-out against control, counted positive when it falls. Low values mean a response near the control, high ones a response far below the control. The LD50 is the dose at which mortality reaches 50%. Consider `CCn1c2ccccc2c2cc(S(=O)(=O)Nc3cc(OC)c(OC)c(OC)c3)ccc21`, for which the IC50 was found to be 89 nM in the data set with MCF7 [1]; 201 nM with PC-3; 56 nM in the data set on CEM (human); 201 nM in the data set on Bel-7402 [2]; 20 nM in the data set on MOLT-3; 1900 nM in the data set with DMS-79. Moreover, the IC50 in data set [3] came to 89 nM; with DU-145, 603 nM. At 60 mg/kg the inhibition in vivo in the data set with Bel-7402 [4] was 55%. Further, the result in the data set with MCF7 [5], in the data set on MCF7 [6], with MCF7 [8] and with MCF7 [10] was Active. Moreover, the LD50 in [7] is > 500 mg/kg. This molecule also gave an inhibition in vivo at 100 mg/kg with MCF7 [9] of 75%.

For the molecule `COc1cc(NS(=O)(=O)c2ccc3oc4ccccc4c3c2)cc(OC)c1OC`, in the data set on CEM (human), the concentration for half-maximal inhibition (IC50) is > 10000 nM.

As to `CCn1c2ccccc2c2cc(S(=O)(=O)Nc3ccc(OC)cc3)ccc21`, the half-inhibitory concentration (IC50) in the data set on CEM (human) is > 10000 nM.

`CCn1c2ccccc2c2cc(S(=O)(=O)Nc3cc(Cl)c(OC)cc3OC)ccc21` registered a half-inhibitory concentration (IC50) in the data set with CEM (human) of 67 nM.

`CCn1c2ccccc2c2cc(NS(=O)(=O)c3ccc(OC)cc3)ccc21`: the IC50 in the data set with CEM (human) was > 10000 nM.

On to `CCn1c2ccccc2c2cc(S(=O)(=O)Nc3ccc(OC)c(OC)c3)ccc21`, for which, in the data set on CEM (human), the half-maximal inhibitory concentration (IC50) is 2440 nM.

On to `CCn1c2ccccc2c2cc(NS(=O)(=O)c3cccc(C#N)c3)ccc21`, for which, in the data set with CEM (human), the IC50 stood at 1320 nM.

In the data set on CEM (human), `CCn1c2ccccc2c2cc(NS(=O)(=O)c3cccc(OC)c3)ccc21` showed an IC50 of 789 nM.

With `COc1cc(NS(=O)(=O)c2ccc3c(c2)c2ccccc2n3C)cc(OC)c1OC`, the half-maximal inhibitory concentration (IC50) in the data set with MCF7 [1] was 70 nM; with PC-3, 116 nM; with CEM (human) it was 46 nM; in the data set with Bel-7402 [2], 116 nM; in the data set with MOLT-3 it was 19 nM; with DMS-79, 2090 nM. Besides, the figures for the IC50 (in [3]; with DU-145) were 70 nM and 232 nM, respectively.

Turning to `CCn1c2ccccc2c2cc(S(=O)(=O)Nc3ccc(OC)c(Cl)c3)ccc21`, the IC50 with CEM (human) was determined as 482 nM.

In the case of `CCn1c2ccccc2c2cc(S(=O)(=O)Nc3ccc(F)cc3)ccc21`, half-maximal inhibition in the data set on CEM (human) (IC50) required 2170 nM.

In the case of `COc1cc(NS(=O)(=O)c2ccc3[nH]c4ccccc4c3c2)cc(OC)c1OC`, the concentration for half-maximal inhibition (IC50) in the data set with CEM (human) was 606 nM.

Turning to `CCn1c2ccccc2c2cc(S(=O)(=O)NCc3cc(OC)c(OC)c(OC)c3)ccc21`, in the data set on CEM (human), the IC50 is > 10000 nM.

With `CCn1c2ccccc2c2cc(S(=O)(=O)Nc3cc(OC)c(Cl)cc3OC)ccc21`, the IC50 in the data set with MCF7 [1] was 67 nM; with PC-3 it was 90 nM; in the data set on CEM (human), 56 nM; with Bel-7402 [2], 135 nM; in the data set on MOLT-3, 67 nM; in data set [3], 90 nM. In addition, in the data set on DU-145, the IC50 came out at 169 nM.

With `CCn1c2ccccc2c2cc(S(=O)(=O)Nc3cc(OC)ccc3OC)ccc21`, the IC50 in the data set on MCF7 [1] was found to be 98 nM; in the data set with PC-3 it was 780 nM; in the data set on CEM (human), 61 nM; in the data set on Bel-7402 [2], 219 nM; with MOLT-3, 49 nM; in data set [3] it was 195 nM. In the data set with DU-145, it took 365 nM to reach half-maximal inhibition (IC50).

Consider `CCn1c2ccccc2c2cc(NS(=O)(=O)c3cc(OC)ccc3OC)ccc21`, for which, in the data set with CEM (human), inhibition was half-maximal at 603 nM (IC50).

`CCn1c2ccccc2c2cc(S(=O)(=O)Nc3cc(OC)cc(OC)c3)ccc21` came in with a concentration for half-maximal inhibition (IC50) in the data set with CEM (human) of 974 nM.

On to `COc1ccc(/C=C\c2cc(OC)c(OC)c(OC)c2)cc1O` [COMBRETASTATIN A4], for which the IC50 in the data set on MCF7 [1] worked out at 12 nM; with PC-3, 2.8 nM; in the data set with CEM (human) it was 1.9 nM; in the data set on Bel-7402 [2] it was 10 nM; in the data set with MOLT-3, 9.3 nM; with DMS-79, 124 nM. In addition, the IC50 in [3] came to 2.5 nM; with DU-145 it was 9.3 nM.
